Measured values as given in ChEMBL document CHEMBL1122688, “Antimycotic azoles. 7. Synthesis and antifungal properties of a series of novel triazol-3-ones” (1984).

Tests used:
Trichophyton benhamiae = assay: In vitro antifungal activity against Trichophyton mentagrophytes; format: functional, Arthroderma benhamiae
In short: (§1)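 Fungal growth-inhibition screen (Godefroi method) against dermatophytes, yeasts, moulds and other fungi. The value is the lowest concentration (µg/mL) giving total inhibition of growth, tested up to 100 µg/mL.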

Microsporum canis = assay: In vitro antifungal activity against Microsporum canis; format: functional; in short: as §1
[1] = In vivo activity against microsporosis guinea pig, measured as the ratio of animals cured/animals infected (C/I) at dose 2.5 mg/kg; C/I = 0/2; format: functional
Sporothrix schenckii = assay: In vitro antifungal activity against Sporothrix schenck ii; format: functional; in short: as §1
Aspergillus fumigatus = assay: In vitro antifungal activity against Aspergillus fumigatus; format: functional; in short: as §1
Candida tropicalis = assay: In vitro antifungal activity against Candida tropicalis; format: functional; in short: as §1
Phialophora verrucosa = assay: In vitro antifungal activity against Phialophora verrucosa; format: functional; in short: as §1
[2] = In vivo activity against vaginal candidoses in rats, measured as the ratio of animals cured/animals infected (C/I) at dose 2.5 mg/kg; C/I = 2/4; format: functional
Trichophyton rubrum = assay: In vitro antifungal activity against Trichophyton rubrum; format: functional; in short: as §1
Cryptococcus neoformans = assay: In vitro antifungal activity against Cryptococcus neoformans; format: functional; in short: as §1
[3] = In vitro antifungal activity against Mucor sp; format: functional; in short: as §1
Saprolegnia = assay: In vitro antifungal activity against Saprolegnia sp; format: functional; in short: as §1
[4] = In vivo activity against microsporosis guinea pig, measured as the ratio of animals cured/animals infected (C/I) at dose 10 mg/kg; C/I = 2/2; format: functional
Candida albicans = assay: In vitro antifungal activity against Candida albicans; format: functional; in short: as §1
[5] = In vivo activity against microsporosis guinea pig, measured as the ratio of animals cured/animals infected (C/I) at dose 2.5 mg/kg; 0/2; format: functional
[6] = In vivo activity against microsporosis guinea pig, measured as the ratio of animals cured/animals infected (C/I) at dose 10 mg/kg; 1/2; format: functional
[7] = In vivo activity against vaginal candidoses in rats, measured as the ratio of animals cured/animals infected (C/I) at dose 2.5 mg/kg; 0/2; format: functional
[8] = In vivo activity against microsporosis guinea pig, measured as the ratio of animals cured/animals infected (C/I) at dose 10 mg/kg; 4/34; format: functional
[9] = In vivo activity against vaginal candidoses in rats, measured as the ratio of animals cured/animals infected (C/I) at dose 10 mg/kg; 173/181; format: functional
[10] = In vivo activity against vaginal candidoses in rats, measured as the ratio of animals cured/animals infected (C/I) at dose 1.25 mg/kg; 0/12; format: functional
[11] = In vivo activity against microsporosis guinea pig, measured as the ratio of animals cured/animals infected (C/I) at dose 2.5 mg/kg;0/14; format: functional
[12] = In vivo activity against microsporosis guinea pig, measured as the ratio of animals cured/animals infected (C/I) at dose 20 mg/kg; 30/30; format: functional
[13] = In vivo activity against vaginal candidoses in rats, measured as the ratio of animals cured/animals infected (C/I) at dose 2.5 mg/kg; 2/8; format: functional
[14] = In vivo activity against vaginal candidoses in rats, measured as the ratio of animals cured/animals infected (C/I) at dose 0.63 mg/kg; C/I = 0/2; format: functional
[15] = In vivo activity against vaginal candidoses in rats, measured as the ratio of animals cured/animals infected (C/I) at dose 2.5 mg/kg; C/I = 2/2; format: functional
[16] = In vivo activity against microsporosis guinea pig, measured as the ratio of animals cured/animals infected (C/I) at dose 20 mg/kg; C/I = 0/2; format: functional
[17] = In vivo activity against vaginal candidoses in rats, measured as the ratio of animals cured/animals infected (C/I) at dose 10 mg/kg; C/I = 1/2; format: functional
[18] = In vivo activity against vaginal candidoses in rats, measured as the ratio of animals cured/animals infected (C/I) at dose 2.5 mg/kg; C/I = 1/2; format: functional
[19] = In vivo activity against microsporosis guinea pig, measured as the ratio of animals cured/animals infected (C/I) at dose 1.25 mg/kg; C/I = 12/15; format: functional
Rattus norvegicus [20] = assay: In vivo activity against vaginal candidoses in rats, measured as the ratio of animals cured/animals infected (C/I) at dose 1.25 mg/kg; C/I = 13/33; format: functional
[21] = In vivo activity against vaginal candidoses in rats, measured as the ratio of animals cured/animals infected (C/I) at dose 2.5 mg/kg; C/I = 29/34; format: functional
[22] = In vivo activity against microsporosis guinea pig, measured as the ratio of animals cured/animals infected (C/I) at dose 2.5 mg/kg; C/I = 11/12; format: functional
[23] = In vivo activity against microsporosis guinea pig, measured as the ratio of animals cured/animals infected (C/I) at dose 10 mg/kg; C/I = 6/6; format: functional
[24] = In vivo activity against vaginal candidoses in rats, measured as the ratio of animals cured/animals infected (C/I) at dose 10 mg/kg; C/I = 12/12; format: functional
[25] = In vivo activity against vaginal candidoses in rats, measured as the ratio of animals cured/animals infected (C/I) at dose 0.63 mg/kg; C/I = 7/40; format: functional
[26] = In vivo activity against vaginal candidoses in rats, measured as the ratio of animals cured/animals infected (C/I) at dose 0.63 mg/kg; C/I = 1/6; format: functional
[27] = In vivo activity against microsporosis guinea pig, measured as the ratio of animals cured/animals infected (C/I) at dose 10 mg/kg; C/I = 0/4; format: functional
[28] = In vivo activity against vaginal candidoses in rats, measured as the ratio of animals cured/animals infected (C/I) at dose 2.5 mg/kg; C/I = 9/10; format: functional
[29] = In vivo activity against vaginal candidoses in rats, measured as the ratio of animals cured/animals infected (C/I) at dose 1.25 mg/kg; C/I = 1/4; format: functional
[30] = In vivo activity against microsporosis guinea pig, measured as the ratio of animals cured/animals infected (C/I) at dose 2.5 mg/kg; C/I = 5/8; format: functional
[31] = In vivo activity against vaginal candidoses in rats, measured as the ratio of animals cured/animals infected (C/I) at dose 0.63 mg/kg; C/I = 4/10; format: functional
[32] = In vivo activity against microsporosis guinea pig, measured as the ratio of animals cured/animals infected (C/I) at dose 1.25 mg/kg; C/I = 3/6; format: functional
[33] = In vivo activity against vaginal candidoses in rats, measured as the ratio of animals cured/animals infected (C/I) at dose 1.25 mg/kg; C/I = 7/10; format: functional
[34] = In vivo activity against vaginal candidoses in rats, measured as the ratio of animals cured/animals infected (C/I) at dose 2.5 mg/kg; C/I = 7/10; format: functional
[35] = In vivo activity against microsporosis guinea pig, measured as the ratio of animals cured/animals infected (C/I) at dose 2.5 mg/kg; C/I = 7/12; format: functional
[36] = In vivo activity against vaginal candidoses in rats, measured as the ratio of animals cured/animals infected (C/I) at dose 0.63 mg/kg; C/I = 2/12; format: functional
Rattus norvegicus [37] = assay: In vivo activity against vaginal candidoses in rats, measured as the ratio of animals cured/animals infected (C/I) at dose 1.25 mg/kg; C/I = 12/22; format: functional
[38] = In vivo activity against vaginal candidoses in rats, measured as the ratio of animals cured/animals infected (C/I) at dose 10 mg/kg; C/I = 5/6; format: functional
[39] = In vivo activity against vaginal candidoses in rats, measured as the ratio of animals cured/animals infected (C/I) at dose 2.5 mg/kg; C/I = 20/24; format: functional
[40] = In vivo activity against microsporosis guinea pig, measured as the ratio of animals cured/animals infected (C/I) at dose 1.25 mg/kg; C/I = 2/6; format: functional

Compound	Inhibition (Trichophyton benhamiae) [µg/mL]	Inhibition (Microsporum canis) [µg/mL]	Inhibition (Sporothrix schenckii) [µg/mL]	Inhibition (Aspergillus fumigatus) [µg/mL]	Inhibition (Candida tropicalis) [µg/mL]	Inhibition (Phialophora verrucosa) [µg/mL]	Inhibition (Trichophyton rubrum) [µg/mL]	Inhibition (Cryptococcus neoformans) [µg/mL]	Inhibition [3] [µg/mL]	Inhibition (Saprolegnia) [µg/mL]	C/I ratio [4]	Inhibition (Candida albicans) [µg/mL]	other results
Cc1nn(CC(C)C)c(=O)n1-c1ccc(N2CCN(c3ccc(OC[C@@H]4COC(Cn5ccnc5)(c5ccc(Cl)cc5Cl)O4)cc3)CC2)cc1 (stereo partly specified)	100	>100	>100	>100	100	>100	100	100	>100	>100	2	>100	C/I ratio [1]: 0; C/I ratio [2]: 0.5
C=CCn1ncn(-c2ccc(N3CCN(c4ccc(OC[C@@H]5COC(Cn6ccnc6)(c6ccc(Cl)cc6Cl)O5)cc4)CC3)cc2)c1=O (stereo partly specified)													Lowest level of total inhibition (Microsporum canis): > 100 µg/mL; C/I ratio [5]: 0; C/I ratio [6]: 1; C/I ratio [7]: 0
CC(=O)N1CCN(c2ccc(OCC3COC(Cn4ccnc4)(c4ccc(Cl)cc4Cl)O3)cc2)CC1 (stereo unspecified) [KETOCONAZOLE]													C/I ratio [8]: 0.118; C/I ratio [9]: 0.956; C/I ratio [10]: 0; C/I ratio [11]: 0; C/I ratio [12]: 1; C/I ratio [13]: 0.25
CCC(C)n1nc(C)n(-c2ccc(N3CCN(c4ccc(OC[C@@H]5COC(Cn6cncn6)(c6ccc(Cl)cc6Cl)O5)cc4)CC3)cc2)c1=O (stereo partly specified)	100	>100	>100	>100	>100	>100	>100	>100	>100	>100	2	10	C/I ratio [1]: 0; C/I ratio [14]: 0; C/I ratio [15]: 1
Cc1nn(C)c(=O)n1-c1ccc(N2CCN(c3ccc(OC[C@@H]4COC(Cn5cncn5)(c5ccc(Cl)cc5Cl)O4)cc3)CC2)cc1 (stereo partly specified)	>100	>100	>100	>100	>100	>100	>100	>100	>100	>100		>100	C/I ratio [16]: 0; C/I ratio [17]: 1; C/I ratio [18]: 1
CCC(C)n1ncn(-c2ccc(N3CCN(c4ccc(OC[C@@H]5COC(Cn6cncn6)(c6ccc(Cl)cc6Cl)O5)cc4)CC3)cc2)c1=O (stereo partly specified)	10	>100	>100	>100	100	>100	10	100	>100	>100		>100	C/I ratio [19]: 0.8; C/I ratio (Rattus norvegicus [20]): 0.394; C/I ratio [21]: 0.853; C/I ratio [22]: 11; C/I ratio [23]: 1; C/I ratio [24]: 1; C/I ratio [25]: 0.175
CCn1nc(C)n(-c2ccc(N3CCN(c4ccc(OC[C@@H]5COC(Cn6cncn6)(c6ccc(Cl)cc6Cl)O5)cc4)CC3)cc2)c1=O (stereo partly specified)	>100	>100	>100	>100	>100	>100	>100	>100	>100	>100		>100	C/I ratio [26]: 1; C/I ratio [27]: 0; C/I ratio [28]: 9; C/I ratio [29]: 1
CC(C)Cn1ncn(-c2ccc(N3CCN(c4ccc(OC[C@@H]5COC(Cn6cncn6)(c6ccc(Cl)cc6Cl)O5)cc4)CC3)cc2)c1=O (stereo partly specified)	10	>100	>100	>100	10	>100	10	100	>100	>100	2	100	C/I ratio [30]: 0.625; C/I ratio [31]: 0.4; C/I ratio [32]: 0.5; C/I ratio [33]: 0.7; C/I ratio [34]: 0.7
CC(C)n1ncn(-c2ccc(N3CCN(c4ccc(OC[C@@H]5COC(Cn6cncn6)(c6ccc(Cl)cc6Cl)O5)cc4)CC3)cc2)c1=O (stereo partly specified)	100	>100	>100	>100	>100	>100	>100	>100	>100	>100		>100	C/I ratio [35]: 0.583 (not active); C/I ratio [36]: 0.167; C/I ratio (Rattus norvegicus [37]): 0.545; C/I ratio [38]: 0.833; C/I ratio [39]: 0.833; C/I ratio [23]: 1; C/I ratio [40]: 2
